Assay results from ChEMBL document CHEMBL4043171, “Chemoselective fluorination and chemoinformatic analysis of griseofulvin: Natural vs fluorinated fungal metabolites” (Bioorg Med Chem, 2017).
Activity calls are given as the source filed them. No cut-off for these calls is given here.

system: MDA-MB-435; experiment: Cytotoxicity against human MDA-MB-435 cells assessed as reduction in cell viability by cell titer 96 aqueous one solution cell proliferation assay; format: functional, cell-based; settings: not given
Method in brief: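 Cells were grown in RPMI 1640 with 10% FBS and penicillin/streptomycin at 37°C under 5% CO2. Log-phase cells were trypsinized, washed twice, seeded at 5,000 per well and incubated overnight. Compounds were added at final 20, 4, 0.8, 0.16 and 0.032 µM in 0.5% DMSO and incubated for 72 h at 37 °C. Viability was read by MTS-type absorbance assay as % survival versus DMSO control. Vinblastine served as positive control.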

| Compound | IC50 [µM] |
| --- | --- |
| COC1=CC(=O)C[C@@H](C)[C@]12Oc1c(Cl)c(OC)cc(OC)c1C2=O [GRISEOFULVIN] | 6.4 |
| COC1=CC(=O)C[C@@H](C)[C@]12Oc1c(F)c(OC)cc(OC)c1C2=O | 22 |

system: OVCAR-3; experiment: Cytotoxicity against human OVCAR3 cells assessed as reduction in cell viability by cell titer 96 aqueous one solution cell proliferation assay; format: functional, cell-based; settings: not given

| Compound | IC50 [µM] |
| --- | --- |
| COC1=CC(=O)C[C@@H](C)[C@]12Oc1c(Cl)c(OC)cc(OC)c1C2=O [GRISEOFULVIN] | 48.5 |

system: MDA-MB-435; experiment: Cytotoxicity against human MDA-MB-435 cells assessed as reduction in cell viability at 50 uM by cell titer 96 aqueous one solution cell proliferation assay; format: functional, cell-based; settings: not given

| Compound | Activity |
| --- | --- |
| COC1=CC(=O)C2=C(O[C@]3(C2=O)C(OC)=CC(=O)C[C@H]3C)C1(F)Cl (mixture of isomers) | inactive |
| COC1=CC(=O)[C@H](O)[C@@H](C)[C@]12Oc1cc(OC)c(F)c(OC)c1C2=O | inactive |
| COC1=CC(=O)C[C@@H](C)[C@]12Oc1cc(OC)c(F)c(OC)c1C2=O | inactive |
| COC1=CC(=O)C[C@@H](C)[C@]12Oc1cc(O)cc(OC)c1C2=O | inactive |
| COC1=CC(=O)[C@H](O)[C@@H](C)[C@]12Oc1c(F)c(OC)cc(OC)c1C2=O | inactive |
| COC1=CC(=O)C[C@@H](C)[C@]12Oc1c(Cl)c(O)cc(OC)c1C2=O | inactive |
| COC1=CC(=O)C[C@@H](C)[C@]12Oc1c(Cl)c(OC)c(F)c(OC)c1C2=O | inactive |
| COC1=CC(=O)[C@H](O)[C@@H](C)[C@]12Oc1c(Cl)c(OC)cc(OC)c1C2=O | inactive |
| COC1=CC(=O)C[C@@H](C)[C@]12Oc1cc(OC)cc(OC)c1C2=O | inactive |
| COC1=CC(=O)[C@H](O)[C@@H](C)[C@]12Oc1cc(OC)cc(OC)c1C2=O | inactive |

system: MDA-MB-231; experiment: Cytotoxicity against human MDA-MB-231 cells assessed as reduction in cell viability at 50 uM by cell titer 96 aqueous one solution cell proliferation assay; format: functional, cell-based; settings: not given

| Compound | Activity |
| --- | --- |
| COC1=CC(=O)C2=C(O[C@]3(C2=O)C(OC)=CC(=O)C[C@H]3C)C1(F)Cl (mixture of isomers) | inactive |
| COC1=CC(=O)[C@H](O)[C@@H](C)[C@]12Oc1cc(OC)c(F)c(OC)c1C2=O | inactive |
| COC1=CC(=O)C[C@@H](C)[C@]12Oc1cc(OC)c(F)c(OC)c1C2=O | inactive |
| COC1=CC(=O)C[C@@H](C)[C@]12Oc1cc(O)cc(OC)c1C2=O | inactive |
| COC1=CC(=O)[C@H](O)[C@@H](C)[C@]12Oc1c(F)c(OC)cc(OC)c1C2=O | inactive |
| COC1=CC(=O)C[C@@H](C)[C@]12Oc1c(Cl)c(O)cc(OC)c1C2=O | inactive |
| COC1=CC(=O)C[C@@H](C)[C@]12Oc1c(Cl)c(OC)c(F)c(OC)c1C2=O | inactive |
| COC1=CC(=O)[C@H](O)[C@@H](C)[C@]12Oc1c(Cl)c(OC)cc(OC)c1C2=O | inactive |
| COC1=CC(=O)C[C@@H](C)[C@]12Oc1cc(OC)cc(OC)c1C2=O | inactive |
| COC1=CC(=O)C[C@@H](C)[C@]12Oc1c(Cl)c(OC)cc(OC)c1C2=O [GRISEOFULVIN] | inactive |
| COC1=CC(=O)C[C@@H](C)[C@]12Oc1c(F)c(OC)cc(OC)c1C2=O | inactive |
| COC1=CC(=O)[C@H](O)[C@@H](C)[C@]12Oc1cc(OC)cc(OC)c1C2=O | inactive |

system: OVCAR-3; experiment: Cytotoxicity against human OVCAR3 cells assessed as reduction in cell viability at 50 uM by cell titer 96 aqueous one solution cell proliferation assay; format: functional, cell-based; settings: not given

| Compound | Activity |
| --- | --- |
| COC1=CC(=O)C2=C(O[C@]3(C2=O)C(OC)=CC(=O)C[C@H]3C)C1(F)Cl (mixture of isomers) | inactive |
| COC1=CC(=O)[C@H](O)[C@@H](C)[C@]12Oc1cc(OC)c(F)c(OC)c1C2=O | inactive |
| COC1=CC(=O)C[C@@H](C)[C@]12Oc1cc(OC)c(F)c(OC)c1C2=O | inactive |
| COC1=CC(=O)C[C@@H](C)[C@]12Oc1cc(O)cc(OC)c1C2=O | inactive |
| COC1=CC(=O)[C@H](O)[C@@H](C)[C@]12Oc1c(F)c(OC)cc(OC)c1C2=O | inactive |
| COC1=CC(=O)C[C@@H](C)[C@]12Oc1c(Cl)c(O)cc(OC)c1C2=O | inactive |
| COC1=CC(=O)C[C@@H](C)[C@]12Oc1c(Cl)c(OC)c(F)c(OC)c1C2=O | inactive |
| COC1=CC(=O)[C@H](O)[C@@H](C)[C@]12Oc1c(Cl)c(OC)cc(OC)c1C2=O | inactive |
| COC1=CC(=O)C[C@@H](C)[C@]12Oc1cc(OC)cc(OC)c1C2=O | inactive |
| COC1=CC(=O)C[C@@H](C)[C@]12Oc1c(F)c(OC)cc(OC)c1C2=O | inactive |
| COC1=CC(=O)[C@H](O)[C@@H](C)[C@]12Oc1cc(OC)cc(OC)c1C2=O | inactive |

system: Nannizzia gypsea; experiment: Antifungal activity against Microsporum gypseum at 25 ug/disc incubated for 5 days by agar disk diffusion method; format: functional; settings: 120 h, read-out: DIZ
Method in brief: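 Conidia of M. gypseum, kept on Sabouraud dextrose agar, were harvested in sterile water and adjusted to 0.5–1.0 OD at 600 nm (~10^5 cells/mL). The suspension was seeded onto Mueller-Hinton agar with 2% glucose and 0.5 µg/ml methylene blue. Compounds in DMSO were loaded at 25 µg per 6 mm paper disk. Inhibition-zone diameters (mm) were read after 5 d, as mean ± SD of four replicates.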

| Compound | zone of inhibition at 25 µg/disc [mm] |
| --- | --- |
| COC1=CC(=O)C2=C(O[C@]3(C2=O)C(OC)=CC(=O)C[C@H]3C)C1(F)Cl (mixture of isomers) | 0 |
| COC1=CC(=O)[C@H](O)[C@@H](C)[C@]12Oc1cc(OC)c(F)c(OC)c1C2=O | 0 |
| COC1=CC(=O)C[C@@H](C)[C@]12Oc1cc(OC)c(F)c(OC)c1C2=O | 0 |
| COC1=CC(=O)C[C@@H](C)[C@]12Oc1cc(O)cc(OC)c1C2=O | 0 |
| COC1=CC(=O)[C@H](O)[C@@H](C)[C@]12Oc1c(F)c(OC)cc(OC)c1C2=O | 0 |
| COC1=CC(=O)C[C@@H](C)[C@]12Oc1c(Cl)c(O)cc(OC)c1C2=O | 0 |
| COC1=CC(=O)C[C@@H](C)[C@]12Oc1c(Cl)c(OC)c(F)c(OC)c1C2=O | 23 |
| COC1=CC(=O)[C@H](O)[C@@H](C)[C@]12Oc1c(Cl)c(OC)cc(OC)c1C2=O | 0 |
| COC1=CC(=O)C[C@@H](C)[C@]12Oc1cc(OC)cc(OC)c1C2=O | 0 |
| COC1=CC(=O)C[C@@H](C)[C@]12Oc1c(Cl)c(OC)cc(OC)c1C2=O [GRISEOFULVIN] | 35 |
| COC1=CC(=O)C[C@@H](C)[C@]12Oc1c(F)c(OC)cc(OC)c1C2=O | 34 |
| COC1=CC(=O)[C@H](O)[C@@H](C)[C@]12Oc1cc(OC)cc(OC)c1C2=O | 0 |

system: Huh7.5.1; experiment: Cytotoxicity against human Huh7.5.1 cells assessed as reduction in cell viability by ATPlite assay; settings: Huh-7.5.1

| Compound | IC50 [µM] |
| --- | --- |
| COC1=CC(=O)C[C@@H](C)[C@]12Oc1c(Cl)c(OC)cc(OC)c1C2=O [GRISEOFULVIN] | 10 to 25 |
| COC1=CC(=O)C[C@@H](C)[C@]12Oc1c(F)c(OC)cc(OC)c1C2=O | 10 to 25 |
